Only some compounds are listed: those with a hit (about 2.4% of all), similar ones and a draw of the others.
VIM-2 inhibitor: inhibitors of Pseudomonas aeruginosa VIM-2 metallo-beta-lactamase; purified VIM-2, nitrocefin hydrolysis, epi-absorbance fluorescence; inhibition, % at 5.6 µM; 290,000 tested, 0.89% active;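 active = inhibition above the mean of all tested compounds plus 3 SD, cutoff set per screening run, cut at about 7.5% in these data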;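 also: red hydrolysis product quenches plate fluorescence so inhibitors raise well fluorescence; 0% = enzyme with DMSO and 100% = DMSO without enzyme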
M18AAP inhibitor: PfM18AAP enzyme inhibition; recombinant PfM18AAP, H-Glu-NHMec fluorogenic cleavage; inhibition, % at 7.35 µM; 290,000 tested, 1.2% active; AID 1822;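 active = inhibition above the campaign mean inhibition over all tested compounds plus 3 SD, cut at about 28% in these data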;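 also: 0% = plate median of test compound wells and 100% = 2 mM ZnCl2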
HGIII-sPLA2 inh: Blocks human group III sPLA2 activity; Q9NZ20; QFRET BODIPY PC-A2 liposome hydrolysis, fluorescence; inhibition, % at 12.2 µM; 370,000 tested, 0.56% active;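 active = inhibition above mean plus 3 SD of compounds lying within the high and low control bounds, cut at about 19% in these data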;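 also: 0% = median of test compound wells and 100% = no enzyme DMSO wells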
Target sequence (Q9NZ20 whole entry, looked up): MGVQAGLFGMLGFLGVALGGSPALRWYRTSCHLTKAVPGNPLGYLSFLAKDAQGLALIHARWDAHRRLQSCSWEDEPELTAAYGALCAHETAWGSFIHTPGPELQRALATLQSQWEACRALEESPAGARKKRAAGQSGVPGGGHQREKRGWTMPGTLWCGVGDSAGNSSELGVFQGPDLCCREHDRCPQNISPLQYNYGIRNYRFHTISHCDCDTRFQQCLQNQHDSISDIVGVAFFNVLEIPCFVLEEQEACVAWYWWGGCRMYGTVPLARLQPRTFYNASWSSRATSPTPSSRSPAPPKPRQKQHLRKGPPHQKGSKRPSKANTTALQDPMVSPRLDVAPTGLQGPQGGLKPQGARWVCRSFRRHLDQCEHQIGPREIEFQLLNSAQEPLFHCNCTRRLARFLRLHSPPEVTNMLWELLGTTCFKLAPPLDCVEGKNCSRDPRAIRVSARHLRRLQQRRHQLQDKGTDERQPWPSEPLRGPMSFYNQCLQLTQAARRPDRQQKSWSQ
IMP-1 inh: blocks Pseudomonas aeruginosa IMP-1 metallo-beta-lactamase; 290,000 tested, 0.45% active; purified IMP-1, nitrocefin hydrolysis, epi-absorbance fluorescence; inhibition, % at 5.6 µM; AID 1556;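 active = inhibition above the mean plus 3 SD of all compounds in the same screening run, cut at about 4.5% in these data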;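 also: 0% = IMP-1 with DMSO and 100% = DMSO wells lacking enzyme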
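Material – recombinant IMP-1 enzyme, purified · Amount – IMP-1 0.2 nM before substrate addition · Medium – HEPES buffer pH 7.1 with ZnSO4 and Brij 35 · Timing – 25 °C, 15 min preincubation, 25 min reaction · Measured by – plate fluorescence quenching by hydrolysis product, ex 480/em 530 nm · Read-out – percent enzyme inhibition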
The depositor's hits bear a star; x = no result given.

SMILES	VIM-2 inhibitor	M18AAP inhibitor	HGIII-sPLA2 inh	IMP-1 inh
CC(=O)NN1C(=O)c2ccc(Oc3ccc([N+](=O)[O-])cc3)cc2C1=O	-4	4	-3	-2
CCCCN1CCN(C(=O)C2CCCN(C(=O)c3ccc4c(c3)NC(=O)CS4)C2)CC1 (stereo not given)	x	x	3	x
COc1ccccc1NC(=O)c1ccc(-n2ccnc2)c([N+](=O)[O-])c1	2	-2	4	0
Oc1ccc(N=Nc2ccccc2-c2nn[nH]n2)c(O)c1	-1	34*	-14	-7
O=C(O)CN1C(=O)/C(=C\c2ccc(OC(=O)c3ccco3)cc2)SC1=S	2	-2	-20	0
COC(=O)C1=C(C)N(Cc2ccccc2C(F)(F)F)C(=NCc2ccc3c(c2)OCO3)NC1c1ccc(Cl)cc1 (stereo not given)	x	x	2	x
CN1C(=O)C(O)(CC(=O)c2cccnc2)c2ccccc21 (stereo not given)	-2	-7	1	8.6*
COc1cccc(N2CCN(C(=O)CSc3nc4ncccc4[nH]3)CC2)c1	x	x	2	x
COc1cc(/C=N/NC(=S)Nc2cccc(C(=O)O)c2)cc(OC)c1OC	0	22	1	-3
Cc1cnn(-c2nc(-c3cccs3)cc(C(F)(F)F)n2)c1	8.1*	-7	-4	-1
CCOC(=O)c1oc2ccc(Br)cc2c1NC(=O)CN1CCN(C)CC1	9.8*	4	-12	4
COc1ccc(C2C(C(=O)Nc3ccc(C)c(C)c3)CCC(=O)N2c2ccc(OC)cc2)cc1 (stereo not given)	x	x	-21	x
COc1ccc(Cn2c(NC(=O)c3ccccc3)nc(Cc3ccccc3)c2-c2ccccc2)c(OC)c1	x	x	4	x
COc1ccc(Nc2c3c(nc4ccc(C)cc24)CCC3)cc1	9.1*	12	-2	-3
CCN(CC)c1ccc(C=Nn2c(-c3ccc(F)cc3)n[nH]c2=S)c(O)c1	x	x	-8	x
Cc1cc(SCC(=O)Nc2c(C)n(C)n(-c3ccccc3)c2=O)n2c(nc3ccccc32)c1C#N	22*	-5	x	-1
O=c1nccc(N/N=C/c2ccccc2O)[nH]1	-4	29*	-1	-5
O=C(O)c1cccc(N/N=C/c2ccc(-c3ccccc3)cc2)c1	-2	1	-11	-1
COc1ccc2oc(C(=O)c3ccccc3)c(N)c2c1	1	2	-8	0
CCCCNC(=O)CSc1nnc(Cc2ccccc2)n1CC	-1	-9	0	4.5*
Cc1cccc(N2CCN(C(=O)c3cc(S(=O)(=O)N(C)C)ccc3Cl)CC2)c1C	x	x	-11	x
Brc1ccc(CSc2nnc(SCc3ccccc3)s2)cc1	x	x	7	x
COC(=O)c1ccc2nc(C)cc(Nc3ccc(N(C)C)cc3)c2c1	8.3*	-15	9	-5
C/C(=N/NC(=O)Cc1cccs1)c1cccc([N+](=O)[O-])c1	x	x	-2	x
CCOC(=O)C1=C(C)Nc2sc(C(=O)c3ccc(F)cc3)c(N)c2C1c1ccc(C(=O)OC)cc1 (stereo not given)	7	13	-11	-3
SMILES	VIM-2 inhibitor	M18AAP inhibitor	HGIII-sPLA2 inh	IMP-1 inh
CCOC(=O)c1cnc2c(cnn2C)c1NCCCN(C)C	8.4*	3	0	-2
Cc1nn(-c2ccccc2)c(OC(=O)c2cccs2)c1S(=O)(=O)c1ccc([N+](=O)[O-])cc1	-1	-9	-9	4.8*
CCN1CCN(C2=C(NS(=O)(=O)c3ccc(Br)cc3)C(=O)c3ccccc3C2=O)CC1	1	20	0	-1
Oc1ccccc1C(=S)N1CCCC1	-2	11	-1	-5
Cn1c(NCc2cccnc2)nc2c1c(=O)n(Cc1ccccc1F)c(=O)n2C	8.3*	-4	6	-3
COc1ccc(N=Cc2sc(O)c3ccccc23)cc1	2	8	2	8.3*
C=CCN1C(=O)/C(=C/c2ccsc2)SC1=S	-3	3	2	-2
FCCCOc1ccc(-c2nccc(-c3ccc(F)cc3)n2)cc1	-1	-1	1	-2
Cc1cccc(C)c1-n1nnnc1C1(C)CN(S(C)(=O)=O)CC(=O)N1Cc1ccc(F)cc1 (stereo not given)	x	x	-4	x
c1coc(CN(Cc2ccco2)c2ncnc3c2oc2ccccc23)c1	0	10	x	4.7*
Cc1cc(Nc2ccc3c(c2)OCCO3)c2cc(Cl)ccc2n1	8.2*	-12	4	0
CCCN1Cc2cccc(C(=O)Nc3ccc(CN4CCCC4)cc3)c2C1=O	12*	-5	-13	-2
O=C(NO)c1cc(OCC(F)(F)F)ccc1OCC(F)(F)F	12*	2	-30	-2
CC(C)CCNC(=O)NC(=O)COc1ccccc1C#N	-1	-3	-6	5.4*
COC(=O)c1sc(NC(=O)CSc2n[nH]c(N)n2)c(C(=O)OC)c1C	10*	0	-16	-3
COC(=O)CSc1nc(N)c2c3c(sc2n1)CCCC3	4	28*	-1	2
Cc1ccc(C(=O)NCC(=O)OCc2nc3sc(C)c(C)c3c(=O)[nH]2)cc1	x	x	13	x
CC(=O)Nc1c(C(=O)c2ccccc2)oc2ccccc12	2	0	-2	0
C=CCN1C(=O)[C@@H](CC(=O)N2CCCCC2)[C@]2(C(=O)OC)CCCCC=C12	x	x	3	x
COc1cc(/C=C2\SC(=Nc3ccc(O)cc3)NC2=O)cc(OC)c1OC	3	-17	-6	0
C=CCN1[C@H](C#N)[C@@H](c2ccccc2)[C@H]1CO	x	x	7	x
COc1cc(/C=C2/C(=O)NN(c3ccc(F)cc3)C2=O)cc(Cl)c1O	-6	13	-5	-7
Cc1cccc(-c2cccc3c4c([nH]c23)[C@@H]2C[C@H](N(C)C(=O)c3ccccc3C)[C@H]([C@H](C)O)C(=O)N2CC4)c1	x	x	1	x
CN(C)S(=O)(=O)c1cc(NC(=O)c2ccc(-n3ccnc3)c([N+](=O)[O-])c2)ccc1Cl	8.0*	4	-11	-3
Cc1[nH]c2ccccc2c1CC(=O)Nc1ccc(Nc2ccccc2)cc1	x	x	-21	x
SMILES	VIM-2 inhibitor	M18AAP inhibitor	HGIII-sPLA2 inh	IMP-1 inh
NC(=O)C1CCN(C2=C(NS(=O)(=O)c3ccccc3)C(=O)c3ccccc3C2=O)CC1	8.8*	0	7	0
S=c1[nH]nc(-c2n[nH]c3c2CCC3)n1N=Cc1c2ccccc2cc2ccccc12	x	x	5	x
NC(=O)C1CCN(C2=C(NS(=O)(=O)c3ccc(Br)cc3)C(=O)c3ccccc3C2=O)CC1	6	15	-1	-1
O=C(CC(CC(=O)c1ccccc1)C(=O)O)c1ccccc1	8.9*	2	2	-4
NC(CC(=O)OC1CCCCC1)C(=O)OC1CCCCC1 (stereo not given)	3	-16	2	5.4*
COc1ccc(S[C@]2(C(=O)N3CCN(c4ncccn4)CC3)CC(=O)N[C@@H]2c2ccc(OC)cc2)cc1	x	x	-6	x
COc1cccc2cc(-c3cc(=O)oc4ccc(OCC(C)=O)cc34)oc12	4	-8	-5	1
FC(F)(F)c1cc(-c2cccs2)nc(-n2cc(Br)cn2)n1	1	-5	7	-3
CCOC(=O)[C@]12CCCCC/C=C\1N(CCc1ccc(Cl)cc1)C(=O)[C@H]2CC(=O)N1CCOCC1	x	x	-2	x
COc1cc(/C=C2/C(=O)NN(c3ccc(Cl)cc3)C2=O)cc(Br)c1O	-4	9	-13	9.7*
COC(=O)c1ccc(N2NC(=O)/C(=C/c3cc(OC)c(O)c(OC)c3)C2=O)cc1	-9	31*	-7	-3

Assay outcomes: PubChem, The Scripps Research Institute Molecular Screening Center
